“Also recorded” adds a separate entry of the source.
Columns and labels:
[1] = biological target: T1, human mGlu1 WT receptor (Homo sapiens, UniProt Q13255); assay: Calcium mobilization mGlu1 assay; assay type: cell-based
[2] = system: Male C57Bl/6 mice; assay: Behavioral convulsions, modified Racine score; assay type: in vivo; conditions: for behavioral convulsions (modified Racine score 0–5): 10% Tween 80, monitored 3 h, n = 3
Procedure, shortened: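 Male C57Bl/6 mice (25–30 g) got a single ip dose of test compound (100 mg/kg) or a reference mGlu5 ago-PAM (1 or 3 mg/kg). Behavior was watched continuously for 3 h and convulsions were scored on a modified Racine scale (0–5).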

[3] = In vitro intrinsic and hepatic clearance, rat; assay type: in vitro ADME
[4] = Plasma free fraction, human plasma; assay type: in vitro ADME
[5] = Plasma free fraction, rat plasma; assay type: in vitro ADME
[6] = In vitro intrinsic and hepatic clearance, human; assay type: in vitro ADME
[7] = Ex vivo metabolism/stability in human plasma; assay type: in vitro ADME; conditions: 10 μM incubation, 37 °C, 4 h, mass spectrometry
Procedure, shortened: (§1)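 Test compound at 10 μM incubation concentration in rat or human plasma at 37 °C. Samples were taken at 0 and 4 h and analysed by mass spectrometry for remaining parent and for metabolites formed.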

[8] = biological target: rat mGlu1 WT receptors (Rattus norvegicus, UniProt P23385); assay: Calcium mobilization concentration-response curves on rat mGlu1; assay type: cell-based
[9] = Ex vivo metabolism/stability in rat plasma; assay type: in vitro ADME; conditions: 10 μM incubation, 37 °C, 4 h, mass spectrometry
Procedure, shortened: as §1

[10] = biological target: T1, human mGlu1 WT receptor; assay: Fold-shift of glutamate concentration-response curve, human mGlu1 WT cells; assay type: cell-based; conditions: 10 μM compound
[11] = Rat iv PK; assay type: in vivo; conditions: rat iv PK (0.2 mg/kg)
[12] = system: CA3 pyramidal cell body layer in a mouse hippocampal slice preparation; assay: Extracellular recording of spontaneous spike
Procedure, shortened: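 Hippocampal slices with extracellular recording from the CA3 pyramidal cell body layer. Frequency of spontaneous activity was tracked before, during and after bath application and washout of test compound (10 μM) or DHPG (50 μM, positive control). Each was compared with baseline by paired t test, n = 6 per treatment.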

[13] = system: mGlu2; assay: Standard fold-shift selectivity assay; assay type: cell-based; conditions: 10 μM compound
[14] = biological target: hmGlu4 (Homo sapiens, UniProt Q14833); assay: Calcium mobilization assay, mGlu4 PAM activity; assay type: cell-based; conditions: n = 3 in triplicate
[15] = system: human mGlu1 mutant receptors (P729T, A683E, Y632H, P1014S); assay type: cell-based; conditions: noted at compound concentrations above 1 μM

T1 sequence (Q13255 19-1194): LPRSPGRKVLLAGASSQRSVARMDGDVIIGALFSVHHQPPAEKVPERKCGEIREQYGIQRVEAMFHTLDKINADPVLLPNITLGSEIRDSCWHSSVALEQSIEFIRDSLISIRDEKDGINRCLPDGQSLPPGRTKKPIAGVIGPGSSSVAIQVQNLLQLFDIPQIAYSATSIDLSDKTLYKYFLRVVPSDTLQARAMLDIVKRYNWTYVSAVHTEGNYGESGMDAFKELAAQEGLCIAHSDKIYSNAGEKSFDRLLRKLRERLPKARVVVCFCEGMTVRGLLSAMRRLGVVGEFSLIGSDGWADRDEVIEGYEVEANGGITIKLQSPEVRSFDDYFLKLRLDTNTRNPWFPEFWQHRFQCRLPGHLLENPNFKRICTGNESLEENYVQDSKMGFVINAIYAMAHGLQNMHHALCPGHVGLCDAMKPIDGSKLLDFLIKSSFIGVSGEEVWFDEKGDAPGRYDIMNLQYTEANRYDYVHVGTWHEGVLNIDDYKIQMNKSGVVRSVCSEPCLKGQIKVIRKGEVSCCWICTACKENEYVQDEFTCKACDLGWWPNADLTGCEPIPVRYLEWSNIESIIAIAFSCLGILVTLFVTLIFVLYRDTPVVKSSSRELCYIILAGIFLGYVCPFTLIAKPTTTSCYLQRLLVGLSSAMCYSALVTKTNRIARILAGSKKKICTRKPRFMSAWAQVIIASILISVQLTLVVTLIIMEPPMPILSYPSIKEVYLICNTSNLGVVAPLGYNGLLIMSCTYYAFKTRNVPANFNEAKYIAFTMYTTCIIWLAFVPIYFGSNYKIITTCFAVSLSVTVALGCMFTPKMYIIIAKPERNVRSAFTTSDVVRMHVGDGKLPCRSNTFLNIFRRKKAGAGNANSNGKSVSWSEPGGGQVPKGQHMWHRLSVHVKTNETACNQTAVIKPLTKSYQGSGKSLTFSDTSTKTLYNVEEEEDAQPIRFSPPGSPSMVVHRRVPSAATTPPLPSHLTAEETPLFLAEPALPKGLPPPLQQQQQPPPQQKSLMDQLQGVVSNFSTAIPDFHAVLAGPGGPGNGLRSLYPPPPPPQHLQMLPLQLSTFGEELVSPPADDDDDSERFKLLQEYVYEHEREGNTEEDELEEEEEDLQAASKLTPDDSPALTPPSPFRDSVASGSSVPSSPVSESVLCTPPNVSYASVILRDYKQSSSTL
Sequence of hmGlu4 (Q14833 33-912): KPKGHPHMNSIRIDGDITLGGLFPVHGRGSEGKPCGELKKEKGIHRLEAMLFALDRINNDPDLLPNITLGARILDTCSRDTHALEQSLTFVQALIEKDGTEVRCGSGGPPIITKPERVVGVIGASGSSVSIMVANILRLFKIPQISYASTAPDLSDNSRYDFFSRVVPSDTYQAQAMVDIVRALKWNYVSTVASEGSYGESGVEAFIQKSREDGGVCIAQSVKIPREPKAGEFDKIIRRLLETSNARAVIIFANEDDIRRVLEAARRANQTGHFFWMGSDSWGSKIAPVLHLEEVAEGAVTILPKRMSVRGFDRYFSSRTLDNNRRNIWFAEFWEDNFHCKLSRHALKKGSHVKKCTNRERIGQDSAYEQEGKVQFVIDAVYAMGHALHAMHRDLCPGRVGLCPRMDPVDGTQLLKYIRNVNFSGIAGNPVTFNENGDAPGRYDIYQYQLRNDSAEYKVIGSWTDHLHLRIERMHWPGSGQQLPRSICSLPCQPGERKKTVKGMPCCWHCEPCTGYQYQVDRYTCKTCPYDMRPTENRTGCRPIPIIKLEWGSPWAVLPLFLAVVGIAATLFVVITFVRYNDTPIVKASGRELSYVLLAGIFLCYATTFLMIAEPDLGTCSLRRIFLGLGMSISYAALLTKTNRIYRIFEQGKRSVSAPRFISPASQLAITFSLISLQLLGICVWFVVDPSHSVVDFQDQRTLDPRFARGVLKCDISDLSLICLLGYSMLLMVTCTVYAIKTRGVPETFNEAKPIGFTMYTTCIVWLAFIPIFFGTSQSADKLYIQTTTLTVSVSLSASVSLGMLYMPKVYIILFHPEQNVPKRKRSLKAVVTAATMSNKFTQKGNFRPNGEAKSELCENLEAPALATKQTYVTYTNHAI
Sequence of rat mGlu1 WT receptors (P23385 19-1199): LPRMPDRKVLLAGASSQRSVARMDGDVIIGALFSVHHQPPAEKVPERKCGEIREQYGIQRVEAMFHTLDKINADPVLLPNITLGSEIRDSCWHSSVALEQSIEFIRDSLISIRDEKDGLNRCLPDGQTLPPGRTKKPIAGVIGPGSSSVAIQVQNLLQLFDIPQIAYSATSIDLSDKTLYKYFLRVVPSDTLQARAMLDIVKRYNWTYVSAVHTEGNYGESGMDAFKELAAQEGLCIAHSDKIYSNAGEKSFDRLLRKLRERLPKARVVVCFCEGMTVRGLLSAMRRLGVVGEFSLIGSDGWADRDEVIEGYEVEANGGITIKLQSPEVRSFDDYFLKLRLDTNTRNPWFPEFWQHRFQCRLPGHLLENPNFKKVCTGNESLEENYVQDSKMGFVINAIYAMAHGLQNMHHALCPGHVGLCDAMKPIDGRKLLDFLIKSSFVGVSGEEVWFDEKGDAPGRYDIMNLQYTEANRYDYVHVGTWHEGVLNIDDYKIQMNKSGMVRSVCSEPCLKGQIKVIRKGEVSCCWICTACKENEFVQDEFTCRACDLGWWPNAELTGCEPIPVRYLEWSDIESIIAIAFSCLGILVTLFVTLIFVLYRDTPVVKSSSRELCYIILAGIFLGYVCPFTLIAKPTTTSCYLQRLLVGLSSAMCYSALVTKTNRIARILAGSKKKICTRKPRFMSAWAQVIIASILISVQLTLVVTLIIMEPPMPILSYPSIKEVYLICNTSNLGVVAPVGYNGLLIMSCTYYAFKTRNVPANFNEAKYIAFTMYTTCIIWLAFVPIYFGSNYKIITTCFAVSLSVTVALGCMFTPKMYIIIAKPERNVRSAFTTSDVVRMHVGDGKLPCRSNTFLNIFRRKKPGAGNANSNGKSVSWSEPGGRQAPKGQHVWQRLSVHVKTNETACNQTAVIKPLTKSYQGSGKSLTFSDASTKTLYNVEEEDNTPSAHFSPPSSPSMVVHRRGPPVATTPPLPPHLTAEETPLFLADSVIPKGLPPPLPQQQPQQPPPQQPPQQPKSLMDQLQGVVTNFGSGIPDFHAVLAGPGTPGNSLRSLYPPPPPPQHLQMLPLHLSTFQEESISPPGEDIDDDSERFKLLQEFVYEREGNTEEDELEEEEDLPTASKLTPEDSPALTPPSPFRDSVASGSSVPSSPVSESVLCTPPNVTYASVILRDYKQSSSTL

SMILES: O=C(Nc1ccc(N2C(=O)c3ccccc3C2=O)c(Cl)c1)c1cncs1 [9i]
- mGlu1 PAM activity in words [1]: inactive

SMILES: O=C(Nc1ccc(N2C(=O)c3ccccc3C2=O)c(Cl)c1)c1ncco1 [9e]
- mGlu1 PAM activity in words [1]: inactive

SMILES: Cc1ccoc1C(=O)Nc1ccc(N2C(=O)c3ccc(Cl)cc3C2=O)c(Cl)c1 [17d, N-(3-Chloro-4-(5-chloro-1,3-dioxoisoindolin-2-yl)phenyl)-3-methylfuran-2-carboxamide]
- behavioral convulsions (modified Racine score 0–5) ([2]; 100 mg/kg ip): no measurable behavioral disturbances at any time point; also recorded: no adverse effects
- rat CLHEP [3]: 17.2 mL/min/kg
- rat CLINT [3]: 22.8 mL/min/kg
- human fu plasma [4]: unstable
- rat fu plasma [5]: unstable
- human CLINT [6]: 2.90 mL/min/kg
- parent compound remaining in human plasma [7]: no parent 17d remains
- rat mGlu1 pEC50 [8]: 6.95 ± 0.13
- parent compound remaining in rat plasma [9]: no parent 17d remains

SMILES: Cc1ccoc1C(=O)Nc1ccc(N2C(=O)c3ccc(F)cc3C2=O)c(Cl)c1 [17f, N-(3-Chloro-4-(5-fluoro-1,3-dioxoisoindolin-2-yl)phenyl)-3-methylfuran-2-carboxamide]
- agonism at the highest concentration [10]: < 20%

SMILES: O=C(Nc1ccc(N2C(=O)c3cccc(Cl)c3C2=O)c(Cl)c1)c1ncccc1Cl [compound 8, reference compound]
- rat CLINT [3]: 39.9 mL/min/kg
- human fu plasma [4]: unstable
- rat fu plasma [5]: unstable
- human CLINT [6]: 17.2 mL/min/kg

SMILES: O=C(Nc1ccc(N2C(=O)c3ccccc3C2=O)c(Cl)c1)c1cc2ccccc2o1 [10m]
- mGlu1 PAM activity in words [1]: inactive

SMILES: O=C(Nc1ccc(N2C(=O)c3ccccc3C2=O)c(Cl)c1)c1coc2ccccc12 [10n]
- mGlu1 PAM activity in words [1]: inactive

SMILES: Cc1ccoc1C(=O)Nc1ccc(N2C(=O)c3ccncc3C2=O)c(Cl)c1 [17g, N-(3-Chloro-4-(1,3-dioxo-1,3-dihydro-2H-pyrrolo[3,4-c]-pyridin-2-yl)phenyl)-3-methylfuran-2-carboxamide]
- behavioral convulsions (modified Racine score 0–5) ([2]; 100 mg/kg ip): no measurable behavioral disturbances at any time point; also recorded: no adverse effects
- rat CLHEP [3]: 59.7 mL/min/kg
- rat CLINT [3]: 405 mL/min/kg
- CLp [11]: 382 mL/min/kg
- clearance ([11]; rat, plasma, iv, 0.2 mg/kg, CLp): 283 mL/min/kg
- human fu plasma [4]: unstable
- human CLINT [6]: 167 mL/min/kg
- rat mGlu1 pEC50 [8]: 6.95 ± 0.15

SMILES: N[C@H](C(=O)O)c1cc(O)cc(O)c1 [DHPG, S-3,5-dihydroxyphe-nylglycine, reference compound]
- induction of epileptiform activity in CA3 ([12]; 50 μM, positive control): induced marked epileptiform activity

SMILES: C[C@@H](NC(=O)c1ccc(C#Cc2cccc(F)c2)cn1)C(C)(C)O [compound 18, (R)-5-((3-fluorophenyl)ethynyl)-N-(3-hydroxy-3-methylbutan-2-yl)picolinamide, reference compound]
- time of peak convulsion responses after administration ([2]; 1 or 3 mg/kg ip): approximately 5 min
- behavioral convulsions (modified Racine score 0–5) ([2]; 1 or 3 mg/kg ip): severe, dose-dependent behavioral manifestations of seizure activity; also recorded: Severe, dose-dependent behavioral convulsions

SMILES: Cc1ccoc1C(=O)Nc1ccc(N2C(=O)c3cccc(F)c3C2=O)c(Cl)c1 [17e, N-(3-Chloro-4-(4-fluoro-1,3-dioxoisoindolin-2-yl)phenyl)-3-methylfuran-2-carboxamide]
- fold shift of glutamate CRC at mGlu2 [13]: < 2 fold
- behavioral convulsions (modified Racine score 0–5) ([2]; 100 mg/kg ip): no measurable behavioral disturbances at any time point; also recorded: no adverse effects
- rat CLHEP [3]: 52.3 mL/min/kg
- rat CLINT [3]: 207 mL/min/kg
- hmGlu4 pEC50 (±SEM) [14]: 5.95 ± 0.16
- induction of epileptiform activity in CA3 ([12]; 10 μM bath application): did not induce epileptiform activity; also recorded: does not induce epileptiform activity
- human CLHEP [6]: 2.70 mL/min/kg
- human CLINT [6]: 3.10 mL/min/kg
- ago-PAM activity across all four mutants [15]: ≤ 40%

SMILES: O=C(Nc1nc(C(F)(F)F)co1)C1c2ccccc2Oc2ccccc21 [compound 5, reference compound]
- behavioral convulsions (modified Racine score 0–5) ([2]; 100 mg/kg ip): no adverse effects
- rat CLHEP [3]: 63.3 mL/min/kg
- rat CLINT [3]: 661 mL/min/kg
- human CLINT [6]: 262 mL/min/kg

SMILES: Cc1ccoc1C(=O)Nc1ccc(N2C(=O)c3cccc(Cl)c3C2=O)c(Cl)c1 [17c, N-(3-Chloro-4-(4-chloro-1,3-dioxoisoindolin-2-yl)phenyl)-3-methylfuran-2-carboxamide]
- hmGlu4 pEC50 (±SEM) [14]: 5.94 ± 0.22

SMILES: O=C(Nc1ccc(N2C(=O)c3ccccc3C2=O)c(Cl)c1)c1cnco1 [9d]
- mGlu1 PAM activity in words [1]: inactive

SMILES: O=C(Nc1ccc(N2C(=O)c3ccccc3C2=O)c(Cl)c1)C1CCCO1 (stereo not drawn) [9n]
- mGlu1 PAM activity in words [1]: inactive

— publication PMC4839290 (Journal of medicinal chemistry, 2015)
